Experimental data: ChEMBL document CHEMBL3044905, “Level of catechin, myricetin, quercetin and isoquercitrin in buckwheat (Fagopyrum esculentum Moench), changes of their levels during vegetation and their effect on the growth of selected weeds” (J Agric Food Chem, 2009)

Columns and labels:
Format in all cases: functional, organism-based
Lolium perenne [1] = test: Phytotoxic activity against Lolium perenne (perennial ryegrass) assessed as inhibition of root growth at 22 +/-2 degC after 72 hr
Summary of the method: (§1)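 Test solutions were made in 90% methanol and applied to filter paper in Petri dishes, with a methanol-only control. Concentrations ranged from 1 to 5000 or 10000 µmol, depending on the compound. After 72 h incubation, root and hypocotyl lengths were measured on at least three replicate plates per concentration. Percentage influence was calculated relative to a distilled-water control, and EC50 (µM) was reported with R2.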

Lolium perenne [2] = test: Phytotoxic activity against Lolium perenne (perennial ryegrass) assessed as inhibition of hypocotyl growth at 22 +/-2 degC after 72 hr; summary of the method: as §1
Sinapis alba [3] = test: Phytotoxic activity against Sinapis alba assessed as inhibition of hypocotyl growth at 22 +/-2 degC after 72 hr; summary of the method: as §1
Sinapis alba [4] = test: Phytotoxic activity against Sinapis alba assessed as inhibition of root growth at 22 +/-2 degC after 72 hr; summary of the method: as §1
Trifolium repens [5] = test: Phytotoxic activity against Trifolium repens assessed as inhibition of hypocotyl growth at 22 +/-2 degC after 72 hr; summary of the method: as §1
Achillea millefolium [6] = test: Phytotoxic activity against Achillea millefolium assessed as inhibition of hypocotyl growth at 22 +/-2 degC after 72 hr; summary of the method: as §1
Plantago lanceolata [7] = test: Phytotoxic activity against Plantago lanceolata assessed as inhibition of hypocotyl growth at 22 +/-2 degC after 72 hr; summary of the method: as §1
Amaranthus retroflexus [8] = test: Phytotoxic activity against Amaranthus retroflexus assessed as inhibition of hypocotyl growth at 22 +/-2 degC after 72 hr; summary of the method: as §1
Echinochloa crus-galli [9] = test: Phytotoxic activity against Echinochloa crus-galli (barnyard grass) assessed as inhibition of hypocotyl growth at 22 +/-2 degC after 72 hr; summary of the method: as §1
Plantago lanceolata [10] = test: Phytotoxic activity against Plantago lanceolata assessed as inhibition of root growth at 22 +/-2 degC after 72 hr; summary of the method: as §1
Echinochloa crus-galli [11] = test: Phytotoxic activity against Echinochloa crus-galli (barnyard grass) assessed as inhibition of root growth at 22 +/-2 degC after 72 hr; summary of the method: as §1
Trifolium repens [12] = test: Phytotoxic activity against Trifolium repens assessed as inhibition of root growth at 22 +/-2 degC after 72 hr; summary of the method: as §1
Amaranthus retroflexus [13] = test: Phytotoxic activity against Amaranthus retroflexus assessed as inhibition of root growth at 22 +/-2 degC after 72 hr; summary of the method: as §1
Achillea millefolium [14] = test: Phytotoxic activity against Achillea millefolium assessed as inhibition of root growth at 22 +/-2 degC after 72 hr; summary of the method: as §1

Row | Structure (SMILES) | EC50 (Lolium perenne [1]) | EC50 (Lolium perenne [2]) | EC50 (Sinapis alba [3]) | EC50 (Sinapis alba [4]) | EC50 (Trifolium repens [5]) | EC50 (Achillea millefolium [6]) | EC50 (Plantago lanceolata [7]) | EC50 (Amaranthus retroflexus [8]) | EC50 (Echinochloa crus-galli [9]) | EC50 (Plantago lanceolata [10]) | EC50 (Echinochloa crus-galli [11]) | EC50 (Trifolium repens [12]) | EC50 (Amaranthus retroflexus [13]) | EC50 (Achillea millefolium [14])
1 | O=c1c(O)c(-c2ccc(O)c(O)c2)oc2cc(O)cc(O)c12 [QUERCETIN] | 273 µM | 183 µM | 12800 µM | 7050 µM |  |  |  |  |  |  |  |  |  | 
2 | Oc1cc(O)c2c(c1)O[C@H](c1ccc(O)c(O)c1)[C@@H](O)C2 [CIANIDANOL] | 377 µM | 120 µM | 780 µM | 445 µM | 169 µM | 527 µM | 360 µM | 9300 µM | 148 µM | 55 µM | 362 µM | 433 µM | 2830 µM | 472 µM
3 | O=c1c(O[C@@H]2O[C@H](CO)[C@@H](O)[C@H](O)[C@H]2O)c(-c2ccc(O)c(O)c2)oc2cc(O)cc(O)c12 [ISOQUERCETIN] | 90100 µM | 33800 µM | 9560 µM | 5910 µM |  |  | 37100 µM |  | 35200 µM | 54600 µM | 89100 µM |  |  | 
